Source: PubChem BioAssay AID493160 (Sanford-Burnham Center for Chemical Genomics, 2011)
Among all 340,000 compounds or so, about 540 (0.16%) were called active. What follows is part of a selection rich in actives, with near analogues and random picks from the rest. Values without a mark were called inactive.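 The calls were made as follows: active = inhibition above about 35% when tested at 20 µM (limit read from the data); inactive = the rest.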

What follows are compounds tested against Hexokinase HKDC1 (Homo sapiens) (UniProt Q2TB90) (assay: blockers of human HKDC1 enzyme activity – biochemical, fluorescence, uHTS, primary screen (AID 493160;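 also: plate controls were DMSO wells with enzyme for no effect and DMSO wells lacking enzyme for full effect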)). Conditions: recombinant HKDC1, G6PDH/diaphorase resazurin coupled fluorescence; at 20 µM; hits give high values.
How it was run: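 Incubation: 90 min at room temperature in dark / Material: recombinant HKDC1 (HK5) hexokinase enzyme, produced in-house / Quantity: enzyme 5 µg/mL final / Compound: one dose of 20 µM, 1% DMSO / Reagent: glucose and ATP substrates / Buffer or medium: Tris pH 8.0 buffer with MgCl2, Tween-20, BSA, BME / Technique: resorufin fluorescence at 613 nm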

Hexokinase HKDC1 (Homo sapiens), sequence (Q2TB90 whole entry, looked up): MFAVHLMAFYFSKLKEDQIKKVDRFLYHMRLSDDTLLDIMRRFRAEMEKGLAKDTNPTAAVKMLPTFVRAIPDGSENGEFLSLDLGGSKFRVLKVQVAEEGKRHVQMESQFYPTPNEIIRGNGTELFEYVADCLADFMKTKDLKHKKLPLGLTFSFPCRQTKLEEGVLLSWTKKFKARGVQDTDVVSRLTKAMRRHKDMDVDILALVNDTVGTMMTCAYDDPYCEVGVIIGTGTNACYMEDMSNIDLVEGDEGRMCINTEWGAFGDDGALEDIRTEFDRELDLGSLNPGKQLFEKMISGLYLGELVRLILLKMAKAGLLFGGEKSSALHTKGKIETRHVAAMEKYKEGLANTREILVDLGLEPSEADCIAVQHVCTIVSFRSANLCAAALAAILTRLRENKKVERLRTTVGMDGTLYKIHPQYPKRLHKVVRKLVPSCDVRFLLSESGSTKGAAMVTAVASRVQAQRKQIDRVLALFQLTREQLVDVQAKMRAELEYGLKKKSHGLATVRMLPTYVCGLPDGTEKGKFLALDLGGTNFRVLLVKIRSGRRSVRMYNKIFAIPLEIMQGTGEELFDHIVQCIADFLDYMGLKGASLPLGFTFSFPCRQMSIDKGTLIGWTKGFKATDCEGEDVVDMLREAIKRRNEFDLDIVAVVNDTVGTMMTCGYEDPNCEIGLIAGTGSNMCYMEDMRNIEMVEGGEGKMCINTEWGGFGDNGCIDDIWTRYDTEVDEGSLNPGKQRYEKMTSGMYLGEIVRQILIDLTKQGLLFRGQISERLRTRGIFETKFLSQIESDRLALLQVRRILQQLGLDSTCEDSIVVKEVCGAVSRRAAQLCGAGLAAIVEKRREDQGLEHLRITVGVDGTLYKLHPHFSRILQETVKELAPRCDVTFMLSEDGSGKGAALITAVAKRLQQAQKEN

Row | SMILES | inhibition
1 | O=C(Nc1ccc(S(=O)(=O)Nc2ncccn2)cc1)c1cncc(Br)c1 | -5.17%
2 | CC(C)C[C@H](NC(=O)N1CC(=O)Nc2ccccc21)C(=O)N[C@H](Cc1ccccc1)C(=O)O | -0.33%
3 | O=C(C1CCN(S(=O)(=O)c2cnc[nH]2)CC1)N1CCN(Cc2ccc3c(c2)OCO3)CC1 | 0.71%
4 | O=C1C(=O)N(CC2COc3ccccc3O2)c2ccccc21 (stereo unspecified) | 19.1%
5 | CC(C)CCSc1ncnc2c1oc1nc3c(cc12)COC(C)(C)C3 | 1.9%
6 | COc1cc(NC(=O)C2=C(C)OCCS2)c(Cl)cc1C(=O)NCCN1CCN(C)CC1 | -3.87%
7 | Cc1cc(Cl)ccc1C(=O)C1CCCN(C(=O)CCN2CCCO2)C1 (stereo unspecified) | -7.55%
8 | CCOC(=O)c1ccc(NC(=O)c2nc[nH]c2C(=O)N[C@@H](CCCCNC(=O)OC(C)(C)C)C(=O)OC(C)(C)C)cc1 | 3.03%
9 | COc1cc(Cl)c(C)cc1NC(=O)CSc1nnc(CN2CCCC2)o1 | -4.86%
10 | Cc1c(-c2ccccc2)cn2c1-c1ccc(C)n1CC2 | 1.47%
11 | S=C(Nc1cccc(Br)c1)N1CCn2cccc2C1c1cccnc1 (stereo unspecified) | 4.07%
12 | COc1ccc(N(CC(=O)N/N=C/c2cccs2)S(=O)(=O)c2ccc(OC)c(OC)c2)cc1 | -10.3%
13 | C=CCCN(Cc1ccccc1)S(=O)(=O)c1ccccc1Br | 2.98%
14 | Cc1cc(-c2n[nH]c(=S)n2/N=C/C(Br)=C/c2ccccc2)n[nH]1 | 29.1%
15 | COc1ccc(O)c(C(=O)c2cnc3onc(C(C)C)c3c2)c1 | -4.62%
16 | COc1ccc(C(=O)COC(=O)Cn2cnc3c2c(=O)n(C)c(=O)n3C)c(OC)c1 | -0.76%
17 | O=C(COc1ccccc1)Nc1cc2c3c(c1)CC(=O)N3CCC2 | -4.21%
18 | COc1cc(OC)cc(C(=O)NCC(=O)N2CCCCCCC2)c1 | -3.62%
19 | COCCN(C(=O)CSCc1ccc(C)cc1)c1c(N)n(CC(C)C)c(=O)[nH]c1=O | -4.58%
20 | CCCCN1C(=O)CCC(C(=O)O)C1c1ccc(OC)cc1 (stereo unspecified) | 7.8%
21 | Cc1ccc(CNC(=O)CCS(=O)(=O)c2ccc3c(c2)CC(C)N3C(=O)C2CC2)o1 (stereo unspecified) | -0.82%
22 | COc1ccc(CCN2CNc3c(c(=O)n(C)c(=O)n3C)C2)cc1OC | 6.26%
23 | CCOC(=O)C(C)n1cnc2scc(-c3ccc(C)c(C)c3)c2c1=O (stereo unspecified) | -0.93%

Row | SMILES | inhibition
24 | COc1ccc(C(CCN(Cc2ccc(OC)c(OC)c2)C(=O)CCl)c2ccccc2)cc1 (stereo unspecified) | 35.4% (active)
25 | O=C1N[C@@H](Cc2ccccc2)C(=O)N2[C@H]1C[C@]1(Br)c3ccccc3N(S(=O)(=O)c3ccccc3)[C@H]21 | 8.21%
26 | Cc1ccc(S(=O)(=O)NC(=O)COc2ccccc2C)cc1 | -6.13%
27 | CCCC(=O)N1CCC(CCC(=O)NC2CC2)CC1 | -4.77%
28 | O=C(C[C@H]1C/C=C\C[C@@H](NC(=O)OCC2c3ccccc3-c3ccccc32)C(=O)O[C@@H](c2ccccc2)CNC1=O)N[C@H](CO)Cc1ccccc1 | -0.6%
29 | CCCCN(C(=O)c1cccc(N2C(=O)c3ccccc3C2=O)c1)c1c(N)n(CCCC)c(=O)[nH]c1=O | -1.42%
30 | O=C1C(Cl)=C(Oc2ccccc2)C(=O)c2ccccc21 | 65.2% (active)
31 | Cc1ccc(N(C(=O)c2ccc(S(=O)(=O)N(C)C)cc2)C2C=CS(=O)(=O)C2)cc1 (stereo unspecified) | -6.81%
32 | Nc1c(NCCc2ccccc2)c2ccccc2oc1=O | -1.28%
33 | Cc1nn(C)cc1S(=O)(=O)N1CCN(c2ccc(F)cc2)CC1 | -0.86%
34 | O=C(Nc1cc(S(=O)(=O)N2CCOCC2)ccc1Cl)c1cc(=O)c2ccccc2o1 | 12.4%
35 | O=C(NCc1ccc2c(c1)OCO2)c1c(O)nc2sccn2c1=O | 6.57%
36 | CC1CC(C)CN(C(=O)CSc2nnc(CSc3ncccn3)n2C)C1 (stereo unspecified) | -4.12%
37 | CCN(Cc1ccccc1)S(=O)(=O)c1cc2c3c(c1)CCN3C(=O)CC2 | 4.66%
38 | COc1cc(CO)ccc1OCC(=O)Nc1cccc2ccccc12 | -1.93%
39 | Cc1cc(C)c2oc(C(=O)Nc3ccc(S(=O)(=O)Nc4nccc(C)n4)cc3)cc(=O)c2c1 | 0.48%
40 | CCOC(=O)C(C)n1nc(-c2ccccc2)c2ccccc2c1=O (stereo unspecified) | -7.97%
41 | C=CCN(Cc1nc(-c2cc(OC)c3c(c2)OCO3)oc1C)C1CCS(=O)(=O)C1 (stereo unspecified) | -3.24%
42 | CCN(CC)C(=O)C(=O)c1cn(CC(=O)NCc2ccc3c(c2)OCO3)c2ccccc12 | -5.09%
43 | Cc1ccc(O)c(NC(=O)c2cc(-c3ccco3)on2)c1 | -2.87%
44 | NC(=O)C1CC=CCC1C(=O)OCC(Cl)=C(Cl)Cl (stereo unspecified) | -10.8%
45 | CCOC(=O)/C(=C\c1ccc([N+](=O)[O-])cc1)C(=O)c1cc(C(C)=O)c(Nc2ccccc2)s1 | 33.5%
46 | O=S(=O)(NN=C1CCCCCCC1)c1ccc(Br)cc1 | 3.73%
